Measurements as given in ChEMBL document CHEMBL1136421, “New tetrahydrobenzindoles as potent and selective 5-HT(7) antagonists with increased In vitro metabolic stability” (Bioorg Med Chem Lett, 2003).

What was measured:
[1] = molecular target: T1, Serotonin 2 (5-HT2) receptor (Rattus norvegicus, UniProt P30994+P08909+P14842); experiment: Binding affinity towards 5-hydroxytryptamine 2 receptor by the displacement of [3H]ketanserin in rat cerebral cortex membrane; format: cell membranes
Method in brief: (§1)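 Displacement of [3H]ketanserin from rat cerebral cortex membranes at the 5-HT2 site. Affinity reported as pKi, given as mean ± SE of 8–12 values.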

[2] = molecular target: T2, 5-hydroxytryptamine receptor 7 (Homo sapiens, UniProt P34969); experiment: Ability to displace the radioligand [3H]5-carboximidotryptamine ([3H]-5-CT) from cloned human 5-hydroxytryptamine 7 receptor expressed in COS-7 cells; format: cell-based
Method in brief: (§2)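 Displacement of [3H]5-CT from cloned human 5-HT7 receptor expressed in COS-7 cells. Affinity reported as pKi, given as mean ± SE of 8–12 values.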

[3] = molecular target: 5-hydroxytryptamine receptor 1B (Homo sapiens, UniProt P28222); experiment: Binding affinity towards 5-HT1B receptor by the displacement of [3H][…]] in human recombinant receptors in mammalian cell
[4] = molecular target: T1, Serotonin 2 (5-HT2) receptor; experiment: Binding affinity towards 5-HT2 receptor by the displacement of [3H]-ketanserin] in rat cerebral cortex; format: tissue-based; method in brief: as §1
[5] = molecular target: T3, 5-hydroxytryptamine receptor 1A (Homo sapiens, UniProt P08908); experiment: Binding affinity towards 5-HT1A receptor by the displacement of [3H]-8-OH-DPAT] in human recombinant receptors in mammalian cell
T3 sequence (P08908 whole entry): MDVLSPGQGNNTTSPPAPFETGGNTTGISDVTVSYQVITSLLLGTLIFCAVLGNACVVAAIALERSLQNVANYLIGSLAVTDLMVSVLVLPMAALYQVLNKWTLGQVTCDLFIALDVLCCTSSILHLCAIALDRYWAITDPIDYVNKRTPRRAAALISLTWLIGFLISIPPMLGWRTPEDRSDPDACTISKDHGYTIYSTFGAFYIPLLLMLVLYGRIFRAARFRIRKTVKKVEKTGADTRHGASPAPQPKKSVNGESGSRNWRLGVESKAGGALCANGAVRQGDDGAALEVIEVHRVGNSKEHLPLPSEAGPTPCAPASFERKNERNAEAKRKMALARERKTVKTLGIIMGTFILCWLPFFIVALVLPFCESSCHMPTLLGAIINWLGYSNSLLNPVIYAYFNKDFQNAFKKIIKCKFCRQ
Method in brief: (§3)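 Radioligand displacement binding at the named receptor preparation. Affinity reported as pKi, given as mean ± SE of 8–12 values.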

[6] = molecular target: Serotonin 3 (5-HT3) receptor; experiment: Binding affinity towards 5-HT3 receptor by the displacement of [3H]GR-65630] in human recombinant receptors in mammalian cell; format: protein-complex assay; method in brief: as §3
[7] = molecular target: T2, 5-hydroxytryptamine receptor 7; experiment: Binding affinity towards 5-HT7 receptor by the displacement of [3H]-5-CT] in human recombinant receptors in mammalian cell; method in brief: as §2
[8] = molecular target: 5-hydroxytryptamine receptor 4 (Cavia porcellus, UniProt O70528); experiment: Binding affinity towards 5-HT4 receptor by the displacement of [3H]GR-113808 in guinea-pig striatum; format: tissue-based; method in brief: as §3
[9] = molecular target: T4, 5-hydroxytryptamine receptor 2C (Homo sapiens, UniProt P28335); experiment: Binding affinity towards 5-HT2C receptor by the displacement of [3H]mesulergine] in human recombinant receptors in mammalian cell; method in brief: as §3
T4 sequence (P28335 whole entry): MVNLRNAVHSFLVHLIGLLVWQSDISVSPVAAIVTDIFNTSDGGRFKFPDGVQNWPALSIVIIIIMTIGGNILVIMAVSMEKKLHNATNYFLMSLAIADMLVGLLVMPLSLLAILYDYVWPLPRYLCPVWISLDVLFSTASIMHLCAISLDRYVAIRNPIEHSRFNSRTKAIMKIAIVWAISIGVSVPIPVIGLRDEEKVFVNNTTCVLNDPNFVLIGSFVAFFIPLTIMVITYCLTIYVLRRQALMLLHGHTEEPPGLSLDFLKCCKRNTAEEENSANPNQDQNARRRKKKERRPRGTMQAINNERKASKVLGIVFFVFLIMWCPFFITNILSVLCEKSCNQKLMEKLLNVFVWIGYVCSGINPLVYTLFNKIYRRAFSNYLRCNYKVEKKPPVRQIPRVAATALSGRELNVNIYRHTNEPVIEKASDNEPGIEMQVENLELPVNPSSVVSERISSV

[10] = molecular target: 5-hydroxytryptamine receptor 6 (Homo sapiens, UniProt P50406); experiment: Binding affinity towards human recombinant 5-hydroxytryptamine 6 receptor by the displacement of [3H]-5-CT]
5-hydroxytryptamine receptor 6, sequence (P50406 whole entry): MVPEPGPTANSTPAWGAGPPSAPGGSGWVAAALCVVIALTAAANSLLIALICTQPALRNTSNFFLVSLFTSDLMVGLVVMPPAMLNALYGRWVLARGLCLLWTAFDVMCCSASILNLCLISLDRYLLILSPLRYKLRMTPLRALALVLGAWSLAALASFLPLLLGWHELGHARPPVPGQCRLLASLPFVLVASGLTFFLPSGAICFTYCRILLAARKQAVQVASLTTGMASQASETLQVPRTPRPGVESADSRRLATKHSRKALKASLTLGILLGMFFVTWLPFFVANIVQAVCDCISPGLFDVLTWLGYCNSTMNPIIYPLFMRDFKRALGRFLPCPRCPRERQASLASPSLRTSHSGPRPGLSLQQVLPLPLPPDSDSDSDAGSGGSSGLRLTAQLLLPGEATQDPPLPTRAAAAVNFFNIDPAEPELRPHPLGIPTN

T2 sequence (P34969 whole entry): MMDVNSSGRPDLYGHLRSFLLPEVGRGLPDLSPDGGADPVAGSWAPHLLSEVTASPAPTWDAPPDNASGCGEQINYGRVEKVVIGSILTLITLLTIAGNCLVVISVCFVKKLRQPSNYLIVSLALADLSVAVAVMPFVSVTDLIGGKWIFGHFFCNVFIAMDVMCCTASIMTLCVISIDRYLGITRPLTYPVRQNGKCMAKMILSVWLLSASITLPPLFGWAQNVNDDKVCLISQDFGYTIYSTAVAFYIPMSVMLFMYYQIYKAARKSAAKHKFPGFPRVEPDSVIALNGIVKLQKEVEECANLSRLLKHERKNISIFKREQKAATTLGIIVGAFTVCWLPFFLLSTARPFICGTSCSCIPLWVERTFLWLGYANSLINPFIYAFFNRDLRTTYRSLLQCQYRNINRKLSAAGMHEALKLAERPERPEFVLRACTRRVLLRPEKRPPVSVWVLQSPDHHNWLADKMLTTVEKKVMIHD
5-hydroxytryptamine receptor 1B, sequence (P28222 whole entry): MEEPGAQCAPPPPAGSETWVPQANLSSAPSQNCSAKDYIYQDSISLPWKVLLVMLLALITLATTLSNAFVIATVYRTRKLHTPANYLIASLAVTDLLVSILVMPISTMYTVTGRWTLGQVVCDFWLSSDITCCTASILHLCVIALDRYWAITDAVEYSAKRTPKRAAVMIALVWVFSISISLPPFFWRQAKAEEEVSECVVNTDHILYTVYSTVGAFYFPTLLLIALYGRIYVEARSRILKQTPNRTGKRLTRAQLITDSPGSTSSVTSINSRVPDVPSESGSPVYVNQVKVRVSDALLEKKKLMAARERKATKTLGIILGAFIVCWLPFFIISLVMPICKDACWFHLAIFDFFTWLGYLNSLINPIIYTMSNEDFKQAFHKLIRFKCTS
5-hydroxytryptamine receptor 4, sequence (O70528 whole entry): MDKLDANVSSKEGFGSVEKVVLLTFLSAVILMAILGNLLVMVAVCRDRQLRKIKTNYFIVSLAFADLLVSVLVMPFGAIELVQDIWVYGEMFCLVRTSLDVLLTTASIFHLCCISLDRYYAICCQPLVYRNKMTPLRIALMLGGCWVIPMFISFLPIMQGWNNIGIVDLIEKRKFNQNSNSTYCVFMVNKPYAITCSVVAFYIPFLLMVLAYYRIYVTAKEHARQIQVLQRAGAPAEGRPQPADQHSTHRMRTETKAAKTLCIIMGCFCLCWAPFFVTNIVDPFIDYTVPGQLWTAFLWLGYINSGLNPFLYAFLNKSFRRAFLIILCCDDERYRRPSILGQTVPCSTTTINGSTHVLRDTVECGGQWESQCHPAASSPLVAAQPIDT

SMILES	Log Ki [1]	Ki [2] [nM]	Ki [3] [nM]	Log Ki [4]	Ki [5] [nM]	Log Ki [6]	Ki [7] [nM]	Ki [8] [nM]	Ki [9] [nM]	Ki [10] [nM]
O=C1Nc2ccc(Cl)c3c2C1(CCCCN1CC=C(c2ccccc2)CC1)CCC3 (stereo not given)	> -6.5	5.01								
O=C1Nc2ccc(Cl)c3c2C1(CCCCN1CC=C(c2ccc(Cl)cc2)CC1)CCC3 (stereo not given)	> -6	7.24	> 1000	> -6	316	> -6	7.24	> 1000	> 1000	> 1000
O=C1Nc2cccc3c2C1(CCCCN1CC=C(c2ccc(F)cc2)CC1)CCC3 (stereo not given)	> -7.18									
O=C1Nc2ccc(Cl)c3c2C1(CCCCN1CC=C(c2ccc(F)cc2)CC1)CCC3 (stereo not given)	> -6.64	2.04								
